Test results published in ChEMBL document CHEMBL5712897, “EZH2 inhibits autophagic cell death of aortic vascular smooth muscle cells to affect aortic dissection” (2018).
One block for each compound: values may come before it. Active and inactive are the calls of the source. The rule behind the calls is not given here.

Legend:
[1] = Induction of apoptosis in mouse MOVAS cells assessed as early apoptotic cells by flow cytometry; assay type: functional
Summary of the method: (§1)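 Trypsinized MOVAS cells stained with a PE Annexin V apoptosis detection kit and analysed by flow cytometry, which separated early and late apoptotic populations. Mean ± SD; two-tailed Student's t-test.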

MOVAS [2] = test: Cell cycle arrest in mouse MOVAS cells assessed as effect on S-phase cell population by flow cytometry; assay type: functional, cell-based
Summary of the method: (§2)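 MOVAS mouse aortic SMCs (about 2–5×10^6) harvested by trypsin, washed twice in PBS, fixed overnight at 4 °C in cold 70% ethanol, then stained 2 h in the dark with RNase A (0.3 mg) and propidium iodide (0.015 mg). Cell-cycle phase distribution read by flow cytometry. Data are mean ± SD, compared by two-tailed t-test.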

MOVAS [3] = test: Cell cycle arrest in mouse MOVAS cells assessed as effect on G2/M-phase cell population by flow cytometry; assay type: functional, cell-based; summary of the method: as §2
[4] = Induction of apoptosis in mouse MOVAS cells assessed as late apoptotic cells by flow cytometry; assay type: functional; summary of the method: as §1
MOVAS [5] = test: Cell cycle arrest in mouse MOVAS cells assessed as effect on G0/G1-phase cell population by flow cytometry; assay type: functional, cell-based; summary of the method: as §2
[6] = target: Histone-lysine N-methyltransferase EZH2 (Mus musculus) (UniProt Q61188); test: Inhibition of EZH2 in mouse MOVAS cells assessed as reduction in cell number at 5 uM measured at 24 hrs by cell counting method; assay type: cell-based
Summary of the method: (§3)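 MOVAS cells serum-starved 12 h in DMEM/high glucose, then 2×10^5 cells seeded in six-well plates in medium with 10% FBS. Trypsinized at 12, 24, 36 and 48 h and counted by a single blinded observer. Three replicate wells (n = 3); mean ± SD, two-tailed t-test.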

[7] = target: Histone-lysine N-methyltransferase EZH2 (Mus musculus) (UniProt Q61188); test: Inhibition of EZH2 in mouse VSMC cells assessed as reduction in cell count at 5 uM for 24 hrs by light microscopic analysis; assay type: cell-based; settings: MOVAS
[8] = target: Histone-lysine N-methyltransferase EZH2 (Mus musculus) (UniProt Q61188); test: Inhibition of EZH2 in mouse MOVAS cells transfected with shATG7 assessed as increase in LC3-II expression at 5 uM by Western blot analysis; assay type: cell-based
Summary of the method: (§4)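 Total protein from MOVAS cells extracted in RIPA buffer. 20 μg per lane resolved by SDS-PAGE and transferred to PVDF. Blocked in 5% non-fat milk, primary antibody overnight at 4 °C, then peroxidase-conjugated secondary and chemiluminescence imaging. Normalized to GAPDH or β-actin loading control. n = 4; mean ± SD versus DMSO, two-tailed t-test.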

[9] = target: Histone-lysine N-methyltransferase EZH2 (Mus musculus) (UniProt Q61188); test: Inhibition of EZH2 in mouse MOVAS cells over-expressing AKT assessed as reduction in H3K27me3 level at 5 uM measured after 24 hrs by Western blot analysis; assay type: cell-based; summary of the method: as §4
[10] = target: Histone-lysine N-methyltransferase EZH2 (Mus musculus) (UniProt Q61188); test: Inhibition of EZH2 in mouse MOVAS cells assessed as effect on AMPKalpha phosphorylation at 5 uM measured after 24 hrs by Western blot analysis; assay type: cell-based; summary of the method: as §4
[11] = target: Histone-lysine N-methyltransferase EZH2 (Mus musculus) (UniProt Q61188); test: Inhibition of EZH2 in mouse MOVAS cells over-expressing AKT assessed as reduction in cell count at 5 uM by light microscopy; assay type: cell-based
Summary of the method: (§5)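 Mouse MOVAS VSMCs imaged by light microscopy after 48 h of the indicated treatments (scale bar 200 μm). Lentivirally modified cells were selected with puromycin 2 μg/ml after 48 h infection. Treatments were inhibitor 5 μM, DMSO vehicle, or PD98059 50 μM.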

[12] = target: Histone-lysine N-methyltransferase EZH2 (Mus musculus) (UniProt Q61188); test: Inhibition of EZH2 in mouse MOVAS cells over-expressing AKT assessed as reduction in cell count at 5 uM by cell counting method; assay type: cell-based; summary of the method: as §3
[13] = target: Histone-lysine N-methyltransferase EZH2 (Mus musculus) (UniProt Q61188); test: Inhibition of EZH2 in mouse MOVAS cells assessed as increase in ATG7 expression at 5 uM measured after 24 hrs by Western blot analysis; assay type: cell-based; summary of the method: as §4
MOVAS [14] = test: Cell cycle arrest in mouse MOVAS cells assessed as effect on G2/M-phase cell population at 5 uM by flow cytometry; assay type: functional, cell-based; summary of the method: as §2
[15] = target: Histone-lysine N-methyltransferase EZH2 (Mus musculus) (UniProt Q61188); test: Inhibition of EZH2 in mouse MOVAS cells assessed as effect on mTOR phosphorylation at 5 uM measured after 24 hrs by Western blot analysis; assay type: cell-based; summary of the method: as §4
[16] = target: Histone-lysine N-methyltransferase EZH2 (Mus musculus) (UniProt Q61188); test: Inhibition of EZH2 in mouse MOVAS cells over-expressing AKT assessed as increase in LC3-II expression at 5 uM measured after 24 hrs by Western blot analysis; assay type: cell-based; summary of the method: as §4
[17] = target: Histone-lysine N-methyltransferase EZH2 (Mus musculus) (UniProt Q61188); test: Inhibition of EZH2 in mouse MOVAS cells transfected with shATG7 assessed as reduction in cell count at 5 uM measured after 48 hrs by light microscopy; assay type: cell-based; summary of the method: as §5
[18] = target: Histone-lysine N-methyltransferase EZH2 (Mus musculus) (UniProt Q61188); test: Inhibition of EZH2 in mouse MOVAS cells assessed as effect on S6 phosphorylation at 5 uM measured after 24 hrs by Western blot analysis; assay type: cell-based; summary of the method: as §4
[19] = target: Histone-lysine N-methyltransferase EZH2 (Mus musculus) (UniProt Q61188); test: Inhibition of EZH2 in mouse MOVAS cells assessed as cell injury at 5 uM measured after 48 hrs by LDH release assay; assay type: cell-based
Summary of the method: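 Mouse MOVAS VSMCs exposed to inhibitor for 48 h. Cell injury quantified as percentage of injured cells from released LDH using a cytotoxicity LDH kit. n = 6; mean ± SD versus DMSO, two-tailed t-test.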

[20] = target: Histone-lysine N-methyltransferase EZH2 (Mus musculus) (UniProt Q61188); test: Inhibition of EZH2 in mouse MOVAS cells assessed as appearance of double-membraned vacuole containing fragments of cytoplasmic component in presence of rapamycin by transmission electron microscopy; assay type: cell-based
Summary of the method: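 MOVAS cells treated with inhibitor or lentivirus, with rapamycin at 150 nM. Fixed in cold 2.5% glutaraldehyde for 30 min, then further fixed overnight at 4 °C, dehydrated in ethanol and acetone, and embedded in epoxy resin. 60-nm sections stained with uranyl acetate and lead citrate and imaged by TEM for double-membraned autophagic vacuoles.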

[21] = target: Histone-lysine N-methyltransferase EZH2 (Mus musculus) (UniProt Q61188); test: Inhibition of EZH2 in mouse MOVAS cells transfected with shATG7 assessed as reduction in cell count at 5 uM measured up to 48 hrs by cell counting method; assay type: cell-based; summary of the method: as §3
[22] = target: Histone-lysine N-methyltransferase EZH2 (Mus musculus) (UniProt Q61188); test: Inhibition of EZH2 in mouse MOVAS cells over-expressing AKT assessed as reduction in H3K27me2 level at 5 uM measured after 24 hrs by Western blot analysis; assay type: cell-based; summary of the method: as §4
[23] = target: Histone-lysine N-methyltransferase EZH2 (Mus musculus) (UniProt Q61188); test: Inhibition of EZH2 in mouse MOVAS cells transfected with shATG5 assessed as reduction in cell count at 5 uM measured after 48 hrs by light microscopy; assay type: cell-based; summary of the method: as §5
[24] = target: Histone-lysine N-methyltransferase EZH2 (Mus musculus) (UniProt Q61188); test: Inhibition of EZH2 in mouse MOVAS cells assessed as increase in LC3-II accumulation at 5 uM measured after 24 hrs in presence of MEK1 inhibitor PD98059 by Western blot analysis; assay type: cell-based; summary of the method: as §4
MOVAS [25] = test: Cell cycle arrest in mouse MOVAS cells assessed as effect on S-phase cell population at 5 uM by flow cytometry; assay type: functional, cell-based; summary of the method: as §2
[26] = Induction of apoptosis in mouse MOVAS cells assessed as late apoptotic cells at 5 uM by flow cytometry; assay type: functional; summary of the method: as §1
[27] = target: Histone-lysine N-methyltransferase EZH2 (Mus musculus) (UniProt Q61188); test: Inhibition of EZH2 in mouse MOVAS cells assessed as elevation of LC3-II expression at 5 uM by Western blot analysis; assay type: cell-based; summary of the method: as §4
[28] = Induction of apoptosis in mouse MOVAS cells assessed as early apoptotic cells at 5 uM by flow cytometry; assay type: functional; summary of the method: as §1
[29] = target: Histone-lysine N-methyltransferase EZH2 (Mus musculus) (UniProt Q61188); test: Inhibition of EZH2 in mouse MOVAS cells assessed as reduction in H3K27me3 level at 5 uM measured after 24 hrs by Western blot analysis; assay type: cell-based; summary of the method: as §4
[30] = target: Histone-lysine N-methyltransferase EZH2 (Mus musculus) (UniProt Q61188); test: Inhibition of EZH2 in mouse MOVAS cells assessed as reduction in H3K27me2 level at 5 uM measured after 24 hrs by Western blot analysis; assay type: cell-based; summary of the method: as §4
[31] = target: Histone-lysine N-methyltransferase EZH2 (Mus musculus) (UniProt Q61188); test: Inhibition of EZH2 in mouse MOVAS cells assessed as increase in ERK1/2 phosphorylation at 5 uM measured after 6 hrs in presence of MEK1 inhibitor PD98059 by Western blot analysis; assay type: cell-based; summary of the method: as §4
[32] = target: Histone-lysine N-methyltransferase EZH2 (Mus musculus) (UniProt Q61188); test: Inhibition of EZH2 in mouse MOVAS cells assessed as elevation of LC3-II expression at 5 uM in presence of chloroquine and rapamycin by Western blot analysis; assay type: cell-based; summary of the method: as §4
[33] = target: Histone-lysine N-methyltransferase EZH2 (Mus musculus) (UniProt Q61188); test: Inhibition of EZH2 in mouse MOVAS cells assessed as reduction in cell count at 5 uM measured after 48 hrs in presence of MEK1 inhibitor PD98059 by light microscopy; assay type: cell-based; summary of the method: as §5
[34] = target: Histone-lysine N-methyltransferase EZH2 (Mus musculus) (UniProt Q61188); test: Inhibition of EZH2 in mouse MOVAS cells assessed as reduction in AKT phosphorylation at 5 uM measured after 24 hrs by Western blot analysis; assay type: cell-based; summary of the method: as §4
[35] = target: Histone-lysine N-methyltransferase EZH2 (Mus musculus) (UniProt Q61188); test: Inhibition of EZH2 in mouse MOVAS cells assessed as reduction in cell count at 5 uM measured after 48 hrs in presence of MEK1 inhibitor PD98059 by cell counting method; assay type: cell-based; summary of the method: as §3
[36] = target: Histone-lysine N-methyltransferase EZH2 (Mus musculus) (UniProt Q61188); test: Inhibition of EZH2 in mouse MOVAS cells transfected with shATG5 assessed as increase in LC3-II expression at 5 uM by Western blot analysis; assay type: cell-based; summary of the method: as §4
[37] = target: Histone-lysine N-methyltransferase EZH2 (Mus musculus) (UniProt Q61188); test: Inhibition of EZH2 in mouse MOVAS cells assessed as increase in ERK1/2 phosphorylation at 5 uM measured after 6 hrs by Western blot analysis; assay type: cell-based; summary of the method: as §4
[38] = target: Histone-lysine N-methyltransferase EZH2 (Mus musculus) (UniProt Q61188); test: Inhibition of EZH2 in mouse MOVAS cells transfected with shATG5 assessed as reduction in cell count at 5 uM measured up to 48 hrs by cell counting method; assay type: cell-based; summary of the method: as §3
[39] = target: Histone-lysine N-methyltransferase EZH2 (Mus musculus) (UniProt Q61188); test: Inhibition of EZH2 in mouse MOVAS cells assessed as elevation of LC3-II expression at 5 uM in presence of chloroquine by Western blot analysis; assay type: cell-based; summary of the method: as §4
MOVAS [40] = test: Cell cycle arrest in mouse MOVAS cells assessed as effect on G0/G1-phase cell population at 5 uM by flow cytometry; assay type: functional, cell-based; summary of the method: as §2
[41] = target: Histone-lysine N-methyltransferase EZH2 (Mus musculus) (UniProt Q61188); test: Inhibition of EZH2 in mouse MOVAS cells assessed as increase in ATG5 expression at 5 uM measured after 24 hrs by Western blot analysis; assay type: cell-based; summary of the method: as §4

Histone-lysine N-methyltransferase EZH2 (Mus musculus), sequence (Q61188 whole entry): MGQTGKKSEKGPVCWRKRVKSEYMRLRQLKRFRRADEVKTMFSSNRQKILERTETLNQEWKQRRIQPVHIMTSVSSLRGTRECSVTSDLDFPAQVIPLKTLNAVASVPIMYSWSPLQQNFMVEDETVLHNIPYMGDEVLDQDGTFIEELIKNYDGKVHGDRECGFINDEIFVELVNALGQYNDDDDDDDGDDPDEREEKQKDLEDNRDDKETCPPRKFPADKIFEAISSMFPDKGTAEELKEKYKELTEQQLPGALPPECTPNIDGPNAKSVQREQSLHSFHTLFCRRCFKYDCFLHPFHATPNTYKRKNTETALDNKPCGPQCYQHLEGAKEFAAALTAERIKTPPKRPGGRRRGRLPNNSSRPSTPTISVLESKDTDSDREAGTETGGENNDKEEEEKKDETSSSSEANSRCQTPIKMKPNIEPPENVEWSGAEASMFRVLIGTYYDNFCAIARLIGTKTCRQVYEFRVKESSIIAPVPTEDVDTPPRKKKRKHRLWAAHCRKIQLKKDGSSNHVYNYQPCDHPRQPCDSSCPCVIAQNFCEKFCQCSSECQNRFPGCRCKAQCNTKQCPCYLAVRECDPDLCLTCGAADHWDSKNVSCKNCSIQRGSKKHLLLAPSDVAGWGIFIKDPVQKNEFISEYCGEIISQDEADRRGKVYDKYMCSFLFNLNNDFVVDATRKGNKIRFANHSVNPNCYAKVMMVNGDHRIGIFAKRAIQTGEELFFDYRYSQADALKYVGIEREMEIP

SMILES: C[S+](C)[O-] [DIMETHYL SULFOXIDE]
Activity [1]: 9.76%
Activity (MOVAS [2]): inactive
Activity (MOVAS [3]): inactive
Activity [4]: 5.96%
Activity (MOVAS [5]): inactive

inhibition [6]: Active
inhibition [7]: Active
inhibition [8]: inactive
inhibition [9]: Active
inhibition [10]: inactive
inhibition [11]: Active
inhibition [12]: Active
inhibition [13]: Active
inhibition [15]: inactive
inhibition [16]: Active
inhibition [17]: inactive
inhibition [18]: inactive
inhibition [20]: Active
inhibition [21]: inactive
inhibition [22]: Active
inhibition [23]: inactive
inhibition [24]: inactive
inhibition [27]: Active
inhibition [29]: Active
inhibition [30]: Active
inhibition [31]: inactive
inhibition [32]: Active
inhibition [33]: inactive
inhibition [34]: Active
inhibition [35]: inactive
inhibition [36]: inactive
inhibition [37]: Active
inhibition [38]: inactive
inhibition [39]: Active
inhibition [41]: Active
SMILES: CCCc1cc(C)[nH]c(=O)c1CNC(=O)c1cc(-c2ccc(N3CCN(C(C)C)CC3)nc2)cc2c1cnn2C(C)C
Activity (MOVAS [14]): inactive
inhibition [19]: Active
Activity (MOVAS [25]): inactive
Activity [26]: 6.11%
Activity [28]: 8.67%
Activity (MOVAS [40]): inactive
